Test results reported in PubChem BioAssay AID624080 (The Scripps Research Institute Molecular Screening Center, 2012).
Where “and” joins values, the source holds several entries; their conditions need not be identical. Identical values can stand only once. Calls of active or inactive are those of the source.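 The calls were made as follows: active = compound whose MIC, giving a fourfold drop in bacterial growth, is 10 µM or lower; inactive = the rest.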

What was measured:
[1] = growth inhibition synergy with imipenem, VIM-2 bacteria – clinical strain PA641, MIC, late-stage follow-up (AID 624080); details: VIM-2 P. aeruginosa PA641 growth with imipenem, OD590; measured here: max imipenem fold potentiation; stronger effect = higher value
Method in brief: (§1)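 Dosing – test compound two-fold series along rows, checkerboard with imipenem · Incubation – ≥18 h at 37 °C, aerobic · Technique – turbidity by absorbance at 590 nm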

[2] = system: VIM-2 P. aeruginosa PA641 growth with imipenem, OD590; experiment: as above
Method in brief: as §1

| SMILES | MIC [2] | fold potentiation [1] |
| --- | --- | --- |
| O=C(CN1C(=O)/C(=C/c2c(Cl)cccc2Cl)SC1=S)NN1CCN(Cc2ccccc2)CC1 | > 50 µM (inactive) | – |
| CN1CCN(C(=O)CN2C(=O)/C(=C/c3c(Cl)ccc(Cl)c3Cl)SC2=S)CC1 | > 50 µM (inactive) | 4 |
| CN1CCN(NC(=O)CN2C(=O)/C(=C/c3c(Cl)ccc(C(F)(F)F)c3Cl)SC2=S)CC1 | > 50 µM (inactive) | 2 |
| O=C(CN1C(=O)/C(=C/c2c(Cl)ccc(Cl)c2Cl)SC1=S)NN1CCCCC1 | > 50 µM (inactive) | – |
| CCN(CC)OC(=O)CN1C(=O)/C(=C/c2c(Cl)cccc2Cl)SC1=S | > 100 µM (inactive) | – |
| O=C(CN1C(=O)/C(=C/c2c(Cl)cccc2Cl)SC1=S)NCc1ccccn1 | > 100 µM (inactive) | 2 |
| O=C(CN1C(=O)/C(=C/c2c(Cl)ccc(Cl)c2Cl)SC1=S)NCc1ccccn1 | > 50 µM (inactive) | – |
| CN1CCN(NC(=O)CN2C(=O)/C(=C/c3c(F)cccc3C(F)(F)F)SC2=S)CC1 | > 50 µM (inactive) | – |
| O=C(CN1C(=O)/C(=C/c2c(Cl)ccc(Cl)c2Cl)SC1=S)NN1CCNCC1 | > 50 µM (inactive) | 2 |
| O=C(O)CN1C(=O)/C(=C/c2c(Cl)cccc2Cl)SC1=S | > 100 µM (inactive) | – |
| CN1CCN(NC(=O)CN2C(=O)/C(=C/c3c(C(F)(F)F)ccc(Cl)c3Cl)SC2=S)CC1 | > 50 µM (inactive) | 4 |

Further lines, with some results ahead:

| MIC [2] | SMILES | fold potentiation [1] |
| --- | --- | --- |
| > 50 µM (inactive) | CN1CCN(NC(=O)CN2C(=O)/C(=C/c3c(Cl)ccc(Cl)c3Cl)SC2=S)CC1 | 4 and 2 |
| > 100 µM (inactive) | CN1CCN(NC(=O)CN2C(=O)/C(=C/c3c(Cl)cccc3Cl)SC2=S)CC1 | 2 |
| > 50 µM (inactive) | O=C(CN1C(=O)/C(=C/c2c(Cl)cccc2Cl)SC1=S)NN1CCNCC1 | 2 |
| > 50 µM (inactive) | O=C(CN1C(=O)/C(=C/c2c(Cl)cccc2Cl)SC1=S)NN1CCN(C(=O)c2ccccc2)CC1 | – |
| > 100 µM (inactive) | O=C(CN1C(=O)/C(=C/c2c(Cl)cccc2Cl)SC1=S)NN1CCCCC1 | – |
| > 50 µM (inactive) | CC(C)(C)OC(=O)N1CCN(NC(=O)CN2C(=O)/C(=C/c3c(Cl)ccc(Cl)c3Cl)SC2=S)CC1 | – |
| > 50 µM (inactive) | CN1CCN(NC(=O)CN2C(=O)/C(=C/c3c(F)cccc3Cl)SC2=S)CC1 | – |
| > 100 µM (inactive) | CC(C)(C)OC(=O)N1CCN(NC(=O)CN2C(=O)/C(=C/c3c(Cl)cccc3Cl)SC2=S)CC1 | – |
| > 50 µM (inactive) | CC(=O)N1CCN(NC(=O)CN2C(=O)/C(=C/c3c(Cl)cccc3Cl)SC2=S)CC1 | 2 |
